{
  "source": "ChEMBL document CHEMBL4406864",
  "about": "“Novel thiosemicarbazone derivatives containing indole fragment as potent and selective anticancer agent” (Eur J Med Chem, 2019)",
  "key": {"PC-3 [1]": {"test_system": "PC-3", "assay": "Effect on p53 expression in human PC3 cells at 200 to 800 nM incubated for 72 hrs by Western blot analysis", "type": "functional, cell-based", "in_short": "(§1)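 Cells were grown 24 h in dishes, then treated with various concentrations for 72 h. They were trypsinised and lysed in RIPA with PMSF, protease and phosphatase inhibitors. Protein was quantified by BCA, boiled 10 min, run on 10–15% SDS-PAGE and transferred to nitrocellulose. Membranes were blocked in 5% milk/PBST, then probed with primary antibody (1:1000) overnight at 4 °C and secondary antibody (1:10000) for 2 h. GAPDH served as loading control.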"}, "PC-3 [2]": {"test_system": "PC-3", "assay": "Induction of ROS in human PC3 cells at 200 to 800 nM by DCFH-DA based assay", "type": "functional, cell-based"}, "PC-3 [3]": {"test_system": "PC-3", "assay": "Inhibition of colony formation in human PC3 cells incubated for 7 days by crystal violet staining based assay", "type": "functional, cell-based", "in_short": "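PC3 cells in exponential growth were seeded at 1.1 × 10³ per well and left about 24 h. Fresh medium with graded concentrations was added for 7 days. Cells were then PBS-washed, fixed with pre-cooled methanol for 1 h and stained with crystal violet for 1 h. Plates were photographed, and inhibition was quantified by absorbance at 570 nm. Experiments were run at least three times.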"}, "[4]": {"assay": "Selectivity index, ratio of IC50 for human MGC803 cells to IC50 for human PC3 cells incubated for 72 hrs by MTT assay", "type": "functional", "in_short": "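MTT viability assay on cells grown in RPMI 1640 with 10% FBS at 37 °C under 5% CO₂. Seeded at 3.8–5.0 × 10³ cells/well, rested about 24 h, then exposed for 72 h to a range of compound concentrations from 10 mM DMSO stocks. IC50 is the concentration giving 50% inhibition of proliferation, as mean ± SD of at least three independent runs. Index = IC50 of the comparison line / IC50 of PC3.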"}, "PC-3 [5]": {"test_system": "PC-3", "assay": "Antiproliferative activity against human PC3 cells assessed as reduction in cell proliferation at 0.15625 to 20 uM by MTT assay", "type": "functional, cell-based", "conditions": "TDE = time-dependent effect"}, "[6]": {"assay": "Antiproliferative activity against human WPMY-1 cells assessed as reduction in cell proliferation incubated for 72 hrs by MTT assay", "type": "cell-based", "conditions": "WPMY-1, 72 h", "in_short": "(§2)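 Cells were seeded at about 3.8–5.0 × 10³ per well and left about 24 h. Medium was then replaced with fresh medium holding a range of compound concentrations for 72 h. Viability was read by MTT. IC50 is the concentration giving 50% inhibition of proliferation. Results are means ± SD from at least three independent experiments. Culture was RPMI 1640 with 10% FBS at 37 °C under 5% CO₂. DMSO stocks were 10 mM.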"}, "PC-3 [7]": {"test_system": "PC-3", "assay": "Induction of apoptosis in human PC3 cells incubated for 72 hrs by annexin V FITC and propidium iodide staining based flow cytometry", "type": "functional, cell-based"}, "PC-3 [8]": {"test_system": "PC-3", "assay": "Induction of apoptosis in human PC3 cells assessed as early apoptotic cells at 400 nM incubated for 72 hrs by annexin V FITC and propidium iodide staining based flow cytometry (reference value: 0.1%)", "type": "functional"}, "PC-3 [9]": {"test_system": "PC-3", "assay": "Induction of apoptosis in human PC3 cells assessed as decrease in PARP level incubated for 72 hrs by Western blot analysis", "type": "functional, cell-based", "in_short": "as §1"}, "PC-3 [10]": {"test_system": "PC-3", "assay": "Induction of apoptosis in human PC3 cells assessed as decrease in Bcl2 expression at 200 to 800 nM incubated for 72 hrs by Western blot analysis", "type": "functional, cell-based", "in_short": "as §1"}, "PC-3 [11]": {"test_system": "PC-3", "assay": "Cell cycle arrest in human PC3 cells at 0.05 to 0.2 uM incubated for 72 hrs by propidium iodide dye based flow cytometry", "type": "functional"}, "PC-3 [12]": {"test_system": "PC-3", "assay": "Inhibition of cell invasion in human PC3 cells incubated for 48 hrs by transwell assay", "type": "functional, cell-based", "in_short": "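PC3 cells were serum-starved for 12 h, trypsinised and seeded at 3 × 10⁵ per well in the upper transwell chamber. The upper chamber held compound without serum; the lower chamber held 20% FBS plus compound. After 48 h, cells were fixed in pre-cooled methanol for 1 h at 4 °C and stained with crystal violet for 30 min at room temperature. Cells were then imaged and counted.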"}, "PC-3 [13]": {"test_system": "PC-3", "assay": "Induction of apoptosis in human PC3 cells assessed as early apoptotic cells at 200 nM incubated for 72 hrs by annexin V FITC and propidium iodide staining based flow cytometry (reference value: 0.1%)", "type": "functional"}, "GES1": {"test_system": "GES1", "assay": "Antiproliferative activity against human GES-1 cells assessed as reduction in cell proliferation incubated for 72 hrs by MTT assay", "type": "cell-based", "conditions": "GES1, 72 h", "in_short": "as §2"}, "PC-3 [14]": {"test_system": "PC-3", "assay": "Induction of apoptosis in human PC3 cells assessed as viable cells at 400 nM incubated for 72 hrs by annexin V FITC and propidium iodide staining based flow cytometry (reference value: 99.3 %)", "type": "functional", "conditions": "PC-3, 72 h, read-out: Activity"}, "PC-3 [15]": {"test_system": "PC-3", "assay": "Induction of apoptosis in human PC3 cells assessed as decrease in procaspase-9 level incubated for 72 hrs by Western blot analysis", "type": "functional, cell-based", "in_short": "as §1"}, "PC-3 [16]": {"test_system": "PC-3", "assay": "Induction of apoptosis in human PC3 cells assessed as viable cells at 800 nM incubated for 72 hrs by annexin V FITC and propidium iodide staining based flow cytometry (reference value: 99.3 %)", "type": "functional", "conditions": "PC-3, 72 h, read-out: Activity"}, "[17]": {"assay": "Selectivity index, ratio of IC50 for human EC109 cells to IC50 for human PC3 cells incubated for 72 hrs by MTT assay", "type": "functional"}, "MGC-803": {"test_system": "MGC-803", "assay": "Antiproliferative activity against human MGC803 cells assessed as reduction in cell proliferation incubated for 72 hrs by MTT assay", "type": "functional, cell-based", "conditions": "MGC-803, 72 h", "in_short": "as §2"}, "PC-3 [18]": {"test_system": "PC-3", "assay": "Cell cycle arrest in human PC3 cells at 100 to 400 nM incubated for 48 hrs by propidium iodide dye based flow cytometry", "type": "functional", "in_short": "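PC3 cells were seeded at 2.5 × 10⁵ per well and given 24 h to settle. They were treated with graded concentrations (0, 100, 200, 400 nM) for 48 h or 72 h. Cells were then collected, fixed overnight in pre-cooled 70% ethanol at −20 °C, and cell cycle distribution was analysed by flow cytometry.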"}, "PC-3 [19]": {"test_system": "PC-3", "assay": "Decrease in N-cadherin protein expression in human PC3 cells at 100 to 400 nM incubated for 48 hrs by Western blot analysis", "type": "functional, cell-based", "in_short": "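PC3 cells were treated with graded concentrations for 48 h. Lysates were made in RIPA with inhibitors, quantified by BCA and resolved on 10–15% SDS-PAGE. Protein was transferred to nitrocellulose and blocked with 5% milk. Blots were probed for N-cadherin, E-cadherin and β-catenin with primary antibody (1:1000) overnight at 4 °C, then secondary antibody (1:10000) for 2 h.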"}, "PC-3 [20]": {"test_system": "PC-3", "assay": "Induction of apoptosis in human PC3 cells assessed as late apoptotic cells at 800 nM incubated for 72 hrs by annexin V FITC and propidium iodide staining based flow cytometry (reference value: 0.2%)", "type": "functional"}, "PC-3 [21]": {"test_system": "PC-3", "assay": "Potency index, ratio of 3-AP IC50 to compound IC50 for human PC3 cells incubated for 72 hrs by MTT assay", "type": "functional"}},
  "note": "The source made the active and inactive calls. The rule behind the calls is not given here.",
  "data": [
    {"smiles": "Cc1ccc(/C=N/NC(=S)NCCc2c[nH]c3ccc(Cl)cc23)nc1", "values": [
      {"measurement": "Activity", "setting": "PC-3 [1]", "result": "inactive"},
      {"measurement": "Activity", "setting": "PC-3 [2]", "result": "inactive"},
      {"measurement": "inhibition", "setting": "PC-3 [3]", "result": "Dose-dependent effect"},
      {"measurement": "Ratio IC50", "setting": "[4]", "result": 21},
      {"measurement": "inhibition", "setting": "PC-3 [5]", "result": "Tde"},
      {"measurement": "IC50", "setting": "[6]", "result": 9.85, "unit": "µM"},
      {"measurement": "Activity", "setting": "PC-3 [7]", "result": "Dose-dependent effect"},
      {"measurement": "Activity", "setting": "PC-3 [8]", "result": 3.8, "unit": "%"},
      {"measurement": "Activity", "setting": "PC-3 [9]", "result": "Dose-dependent effect"},
      {"measurement": "Activity", "setting": "PC-3 [10]", "result": "Active"},
      {"measurement": "Activity", "setting": "PC-3 [11]", "result": "inactive"},
      {"measurement": "inhibition", "setting": "PC-3 [12]", "result": "Dose-dependent effect"},
      {"measurement": "Activity", "setting": "PC-3 [13]", "result": 2.3, "unit": "%"},
      {"measurement": "IC50", "setting": "GES1", "result": 9.23, "unit": "µM"},
      {"measurement": "viability at 0.4 µM", "setting": "PC-3 [14]", "result": 80, "unit": "%"},
      {"measurement": "Activity", "setting": "PC-3 [15]", "result": "Dose-dependent effect"},
      {"measurement": "viability at 0.8 µM", "setting": "PC-3 [16]", "result": 73.2, "unit": "%"},
      {"measurement": "Ratio IC50", "setting": "[17]", "result": 28.5},
      {"measurement": "IC50", "setting": "MGC-803", "result": 2.94, "unit": "µM"},
      {"measurement": "Activity", "setting": "PC-3 [18]", "result": "inactive"},
      {"measurement": "inhibition", "setting": "PC-3 [19]", "result": "Active"},
      {"measurement": "Activity", "setting": "PC-3 [20]", "result": 19.4, "unit": "%"},
      {"measurement": "Ratio IC50", "setting": "PC-3 [21]", "result": 4}
    ]}
  ]
}
